# Measurements reported in paper PMC4123937 (Molecular Pharmaceutics, 2014).
# Test system: 4T1 mammary tumors
# Assay type: in vivo, mouse (BALB/c)
# Conditions: Alexa546-pHLIP i.v., time points 2, 4, 24, 48 h
# Outline: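 Female BALB/c mice, s.c. 4T1 cells (8 × 10^5 cells/0.1 mL) in right flank; used at ~6 mm tumor diameter. Single tail-vein dose of 5 nmol (100 μL of 50 μM) Alexa546-labeled peptide in PBS. Necropsy at 2, 4, 24, 48 h; excised tumor, muscle, kidney, liver imaged immediately; mean fluorescence intensity quantified. Six mice per construct.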
Sequence,Time postinjection of maximal renal fluorescence signal (kidney) [h],Time postinjection of maximum fluorescence signal in tumor (4T1 tumor) [h]
ACDDQNPWRAYLDLLFPTDTLLLDLLW [Var3],24,
ACEEQNPWARYLEWLFPTETLLLEL [Var7],,4
